Active and inactive are the calls of the source. The calls are words filed in the database; no cut-off is given here.
Experiments:
[1] = Stability in mouse liver microsomes assessed as compound remaining at 1.5 uM in presence of NADPH measured after 5 mins by liquid chromatography/tandem mass spectrometric analysis; type: ADME, microsome; details: read-out: Stability
[2] = Stability in human liver microsomes assessed as compound remaining at 1.5 uM in presence of NADPH measured after 5 mins by liquid chromatography/tandem mass spectrometric analysis; type: ADME, microsome; details: read-out: Stability
Summary of the method: (§1)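 Pooled liver microsomes (0.5 mg/mL) are preincubated 5 min at 37 °C in 0.16 M KH2PO4 with 1 mM NADPH, then test compound is added at 1.5 μM. Aliquots are quenched with 4 volumes of acetonitrile at 0, 5, 10, 15, 30 and 60 min and analyzed by LC-MS/MS. Percent remaining at 5 or 60 min is given when t1/2 is outside the 5–60 min range. Controls: testosterone, dextromethorphan.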

[3] = tested on: Liver; test: Half life in mouse liver microsomes at 1.5 uM in presence of NADPH by liquid chromatography/tandem mass spectrometric analysis; type: ADME, microsome
[4] = tested on: Liver; test: Half life in human liver microsomes at 1.5 uM in presence of NADPH by liquid chromatography/tandem mass spectrometric analysis; type: ADME, microsome
[5] = Ratio of drug level in brain to plasma in mouse at 5 mg/kg, ip administered as single dose measured at 1 hr post dose by liquid chromatography/tandem mass spectrometric analysis; type: ADME, organism-based
Summary of the method: (§2)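 Single ip dose of 5 mg/kg in 5% DMSO/7% Tween 80/3% EtOH in 0.9% saline, three mice per compound (six for one compound). At 1 h, plasma is separated by centrifugation and brain homogenized in acetonitrile. Both are quantified by LC-MS/MS, with brain corrected for 3% v/w blood. Brain/plasma ratio is reported as mean ± SEM.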

[6] = tested on: HepG2; test: Cytotoxicity against human HepG2 cells assessed as growth inhibition after 48 hrs by Alamar blue assay; type: cell-based; details: for EC50: Homo sapiens, HepG2, 48 h; for EC90: human, hepg2, 48 h
Summary of the method: (§3)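 CRL-8155 lymphoblasts or HepG2 hepatocellular carcinoma cells are exposed 48 h to serial compound dilutions in quadruplicate. Growth is read with Alamar Blue, and 50% and 90% inhibitory concentrations come from nonlinear regression. Quinacrine is the control.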

[7] = tested on: Trypanosoma brucei brucei; test: Antitrypanosomal activity against Trypanosoma brucei brucei BF427 assessed as growth inhibition measured after 48 hrs by Alamar blue assay; type: functional; details: BF427, 48 h
Summary of the method: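 Bloodstream-form parasites in HMI-9 medium are exposed to serial compound dilutions in triplicate. Viability is read with Alamar Blue at 48 h. EC50 and EC90 come from nonlinear regression. Pentamidine isethionate is the control.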

[8] = Cytotoxicity against human CRL8155 cells assessed as growth inhibition after 48 hrs by Alamar blue assay; type: cell-based; details: for EC50: Homo sapiens, CRL8155, 48 h; for EC90: human, crl8155, 48 h; summary of the method: as §3
[9] = Selectivity index, ratio of EC50 for human HepG2 cells to EC50 for Trypanosoma brucei brucei BF427; type: toxicity; details: read-out: Ratio EC50
[10] = Selectivity index, ratio of EC50 for human CRL8155 cells to EC50 for Trypanosoma brucei brucei BF427; type: toxicity; details: read-out: Ratio EC50
[11] = Cmax in mouse at 50 mg/kg, po administered as single dose via gavage as 7% Tween 80/3% EtOH/5% DMSO formulation by liquid chromatography/tandem mass spectrometric analysis; type: ADME, organism-based; parameters: dose 50 mg/kg, route oral; details: in vivo
Summary of the method: (§4)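 Single oral gavage dose of 50 mg/kg to groups of three mice, vehicle as in the line. Tail blood of 40 μL is taken into heparinized capillaries at time points out to as much as 32 h. It is spotted on dried-blood cards and quantified by LC-MS/MS. Values are means ± SEM of three mice.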

[12] = Drug level in mouse plasma at 5 mg/kg, ip administered as single dose measured at 1 hr post dose by liquid chromatography/tandem mass spectrometric analysis; type: ADME, organism-based; summary of the method: as §2
[13] = Drug level in mouse brain at 5 mg/kg, ip administered as single dose measured at 1 hr post dose by liquid chromatography/tandem mass spectrometric analysis; type: ADME, organism-based; details: read-out: Drug uptake; summary of the method: as §2
[14] = AUC (0 to infinity) in mouse at 50 mg/kg, po administered as single dose via gavage as 7% Tween 80/3% EtOH/5% DMSO formulation by liquid chromatography/tandem mass spectrometric analysis; type: ADME, organism-based; parameters: dose 50 mg/kg, route oral, time infinity; details: in vivo; summary of the method: as §4
[15] = Stability in human liver microsomes assessed as compound remaining at 1.5 uM in presence of NADPH measured after 60 mins by liquid chromatography/tandem mass spectrometric analysis; type: ADME, microsome; details: read-out: Stability; summary of the method: as §1
[16] = Stability in mouse liver microsomes assessed as compound remaining at 1.5 uM in presence of NADPH measured after 60 mins by liquid chromatography/tandem mass spectrometric analysis; type: ADME, microsome; details: read-out: Stability; summary of the method: as §1
[17] = tested on: Trypanosoma brucei brucei; test: Anti-parasitic activity against Trypanosoma brucei brucei TREU667 infected in mouse assessed as reduction in parasitemia at 10 mg/kg, ip bid administered on day 21 to 30 post infection measured on day 180 by microscopic method; type: functional, organism-based

Structure (SMILES)	remaining at 5 min, 1.5 µM [1]	remaining at 5 min, 1.5 µM [2]	t1/2 [3]	t1/2 [4]	BPR [5]	EC50 [7]	EC90 [7]	concentration at 1 h [12]	concentration at 1 h [13]	AUC(0-inf) [14]	remaining at 1 h, 1.5 µM [15]	EC50 [6]	EC90 [6]	EC50 [8]	EC90 [8]	selectivity ratio [9]	selectivity ratio [10]	Cmax [11]	remaining at 1 h, 1.5 µM [16]	Activity [17]
O=C(NCCc1nc(-c2ccc(F)cc2F)cs1)N1CCCCC1	0%	46%	< 5 min	< 5 min	–	–	–	–	–	–	–	–	–	–	–	–	–	–	–	–
O=C(NCCc1nc(-c2ccccc2)cs1)N1CCCCC1	–	–	–	–	0.613	–	–	–	–	–	–	–	–	–	–	–	–	–	–	–
O=C(Nc1ccc2sc(-c3ccc(F)c(F)c3)nc2c1)N1CCC(F)C1 (stereo not drawn)	–	–	> 60 min	> 60 min	2.11	51.9 nM	91.9 nM	3260 nM	5.48 µM	108 µM·h	99%	> 50 µM	> 50 µM	> 50 µM	–	> 963	> 963	10 µM	52%	–
CC(C)(CNC(=O)N1CCCCC1)c1nc(-c2ccccc2)cs1	0%	–	< 5 min	–	–	1300 nM	2400 nM	–	–	–	–	–	–	–	–	–	–	–	–	–
O=C(NCCc1nc(-c2ccc(F)c(F)c2)cs1)N1CCCCC1	0%	22%	< 5 min	< 5 min	–	–	–	–	–	–	–	–	–	–	–	–	–	–	–	–
O=C(Nc1ccc2sc(-c3ccccc3)nc2c1)c1ccccc1	–	–	50 min	–	–	2380 nM	7740 nM	–	–	–	53%	–	–	–	–	–	–	–	–	–
CC(C)(Cc1csc(-c2ccccc2)n1)NC(=O)N1CCCCC1	0%	–	< 5 min	–	–	7840 nM	9900 nM	–	–	–	–	–	–	–	–	–	–	–	–	–
O=C(NCCc1nc(-c2ccccc2)cs1)c1ccccc1	–	–	–	–	0.3	–	–	–	–	–	–	–	–	–	–	–	–	–	–	–
O=C(Nc1ccc2oc(-c3ccccc3)nc2c1)N1CCCCC1	–	–	11 min	–	–	2800 nM	9300 nM	–	–	–	77%	–	–	–	–	–	–	–	–	–
N=C(N)c1ccc(/N=N/Nc2ccc(C(=N)N)cc2)cc1	–	–	–	–	–	–	–	–	–	–	–	–	–	–	–	–	–	–	–	inactive
S=C(NCCc1nc(-c2ccccc2)cs1)c1ccccc1	0%	–	< 5 min	–	–	1440 nM	2630 nM	–	–	–	–	–	–	–	–	–	–	–	–	–

More lines, in order of falling EC50 [7], values ahead:

remaining at 5 min, 1.5 µM [1]	remaining at 5 min, 1.5 µM [2]	t1/2 [3]	t1/2 [4]	BPR [5]	EC50 [7]	EC90 [7]	concentration at 1 h [12]	concentration at 1 h [13]	AUC(0-inf) [14]	remaining at 1 h, 1.5 µM [15]	Structure (SMILES)	EC50 [6]	EC90 [6]	EC50 [8]	EC90 [8]	selectivity ratio [9]	selectivity ratio [10]	Cmax [11]	remaining at 1 h, 1.5 µM [16]	Activity [17]
–	–	–	–	7.92	934 nM	1660 nM	2810 nM	21.7 µM	–	–	O=C(Nc1ccc2sc(-c3ccc(F)c(F)c3)nc2c1)N1CCC(F)(F)C1	> 50 µM	> 50 µM	> 50 µM	> 50 µM	> 54	> 54	–	–	–
–	–	17 min	–	–	366 nM	809 nM	–	–	–	62%	O=C(Nc1ccc2sc(-c3ccccc3)nc2c1)N1CCCCC1	> 50 µM	> 50 µM	> 50 µM	> 50 µM	> 137	> 137	–	–	–
20%	–	< 5 min	5.8 min	–	164 nM	230 nM	–	–	–	–	O=C(NCCc1nc(-c2cccc(F)c2)cs1)N1CCC(F)(F)CC1	> 50 µM	> 50 µM	> 50 µM	> 50 µM	> 305	> 305	–	–	–
–	–	12 min	37 min	–	158 nM	391 nM	2220 nM	2.28 µM	–	–	O=C(Nc1ccc2sc(-c3cccc(F)c3)nc2c1)N1CCCC1	> 50 µM	> 50 µM	> 50 µM	> 50 µM	> 316	> 316	–	–	–
–	–	–	–	7.71	114 nM	747 nM	2190 nM	16.2 µM	225 µM·h	96%	O=C(Nc1ccc2sc(-c3ccc(F)c(F)c3)nc2c1)N1C[C@@H](F)[C@H](F)C1	> 50 µM	> 50 µM	27.1 µM	> 50 µM	> 439	> 238	–	67%	–
14%	–	< 5 min	5.1 min	–	108 nM	168 nM	–	–	–	–	O=C(NCCc1nc(-c2cccc(F)c2)cs1)N1CCCC(F)(F)C1	> 50 µM	> 50 µM	> 50 µM	> 50 µM	> 463	> 463	–	–	–
–	28%	13 min	< 5 min	–	94.6 nM	216 nM	–	–	–	–	O=C(N/C=C/c1nc(-c2cccc(F)c2)cs1)N1CCCCC1	> 50 µM	> 50 µM	> 50 µM	> 50 µM	> 529	> 529	–	–	–
–	–	14 min	–	–	91.8 nM	181 nM	2610 nM	4.25 µM	7.39 µM·h	66%	O=C(Nc1ccc2sc(-c3ccc(F)c(F)c3)nc2c1)N1CCCC1	> 50 µM	> 50 µM	33.9 µM	> 50 µM	> 545	369	–	–	–
21%	3.9%	< 5 min	< 5 min	–	37 nM	58.6 nM	–	–	–	–	CC1CCCCN1C(=O)NCCc1nc(-c2cccc(F)c2)cs1 (stereo not drawn)	> 50 µM	> 50 µM	> 50 µM	> 50 µM	> 1350	> 1350	–	–	–
5.5%	–	< 5 min	5.6 min	–	36.6 nM	57.5 nM	–	–	–	–	O=C(NCCc1nc(-c2cccc(F)c2)cs1)N1CCC(F)CC1	> 50 µM	> 50 µM	> 50 µM	> 50 µM	> 1370	> 1370	–	–	–
18%	–	< 5 min	10 min	–	28.5 nM	55.7 nM	–	–	–	–	O=C(NCCc1nc(-c2cccc(F)c2)cs1)N1CCCC(F)C1 (stereo not drawn)	> 50 µM	> 50 µM	> 50 µM	> 50 µM	> 1750	> 1750	–	–	–
1.8%	–	< 5 min	8.2 min	0.089	24.3 nM	42.4 nM	2000 nM	0.187 µM	–	–	Cl.S=C(NCCc1nc(-c2ccccc2)cs1)N1CCCCC1	> 50 µM	> 50 µM	> 50 µM	> 50 µM	> 2060	> 2060	–	–	–
